In ChEMBL document CHEMBL1157086, “Sesquiterpenoid aminoquinones from the marine sponge Dysidea sp” (J Nat Prod, 2010):
pIC50: −log10 of the molar value. Active and inactive are the calls of the source. No cut-off for these calls is given here.

Columns and labels:
Candida albicans = experiment: Antifungal activity against Candida albicans at 100 ug/ml; format: functional, organism-based
Staphylococcus aureus = experiment: Antibacterial activity against Staphylococcus aureus at 100 ug/ml; format: functional, organism-based
Ehrlich = experiment: Cytotoxicity activity against mouse EAC at 100 ug/ml; format: functional, cell-based
Escherichia coli = experiment: Antibacterial activity against Escherichia coli at 100 ug/ml; format: functional, organism-based
[1] = tested on: Radical scavenging activity; experiment: Antioxidant activity assessed as DPPH radical scavenging activity after 30 mins; format: functional
Outline: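 In EtOH, test concentrations 5, 10, 20, 50, 100 µM mixed with DPPH (0.1 mM final). A517 read after 30 min. Percent inhibition calculated against DPPH-only control, corrected for the compound's own absorbance at 517 nm. IC50 taken from the plotted inhibition curve as the concentration scavenging 50% of DPPH. Trolox served as positive control.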

With `C=C1CCC[C@H]2[C@](C)(CC3=CC(=O)C=C(NC)C3=O)[C@@H](C)CC[C@@]12C` the Activity (Candida albicans) was “inactive”, the Activity (Staphylococcus aureus) was “inactive” and the Activity (Ehrlich) was “inactive”. For the same compound, the Activity (Escherichia coli) was “inactive”.

`C=C1CCC[C@H]2[C@](C)(CC3=CC(=O)C(NC)=CC3=O)[C@@H](C)CC[C@@]12C` was tested, and the Activity (Candida albicans) was “inactive”, the Activity (Staphylococcus aureus) was “inactive” and the Activity (Ehrlich) was “inactive”. The Activity (Escherichia coli) was “inactive”.

`C=C1CCC[C@H]2[C@](C)(CC3=CC(=O)C=C(Nc4ccc(O)c(C[C@]5(C)[C@@H](C)CC[C@@]6(C)C(=C)CCC[C@@H]56)c4)C3=O)[C@@H](C)CC[C@@]12C` [POPOLOHUANONE A] showed a pIC50 [1] of 4.46.

`Cc1c(C)c2c(c(C)c1O)CCC(C)(C(=O)O)O2` (centres undefined) [TROLOX] showed a pIC50 [1] of 4.80.

With `C=C1CCC[C@H]2[C@](C)(CC3=CC(=O)C=C(N)C3=O)[C@@H](C)CC[C@@]12C` the Activity (Candida albicans) was “inactive”, the Activity (Staphylococcus aureus) was “inactive” and the Activity (Ehrlich) was “inactive”. For the same compound, the Activity (Escherichia coli) was “inactive”.

Compound `C=C1CCC[C@H]2[C@](C)(Cc3cc(O)ccc3O)[C@@H](C)CC[C@@]12C` [ARENAROL] has a pIC50 [1] of 4.72.

`C=C1CCC[C@H]2[C@](C)(CC3=CC(=O)C(Nc4ccc(O)c(C[C@]5(C)[C@@H](C)CC[C@@]6(C)C(=C)CCC[C@@H]56)c4)=CC3=O)[C@@H](C)CC[C@@]12C` [POPOLOHUANONE F] was tested, and the Activity (Candida albicans) was “inactive”, the pIC50 [1] was 4.46 and the Activity (Staphylococcus aureus) was “inactive”. For the same compound, the Activity (Ehrlich) was “inactive” and the Activity (Escherichia coli) was “inactive”.

With `C=C1CCC[C@H]2[C@](C)(CC3=CC(=O)C(N)=CC3=O)[C@@H](C)CC[C@@]12C` the Activity (Candida albicans) was “inactive”, the Activity (Staphylococcus aureus) was “inactive” and the Activity (Ehrlich) was “inactive”. For the same compound, the Activity (Escherichia coli) was “inactive”.
